# RBBP9 inh: human RBBP9 inhibitors, primary screen, biochemical, fluorescence polarization, FP-Rh probe, HTS | inhibition, % at 7.94 µM | actives 0.2% (n = 220,000) | recombinant RBBP9 | Serine hydrolase RBBP9 (Homo sapiens), O75884;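 active = inhibition above the campaign mean of all tested compounds plus 3 SD, cut at about 14% in these data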;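 note: plate controls were DMSO wells with RBBP9 for no effect and wells lacking RBBP9 protein for full effect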
# Target sequence (O75884 whole entry, looked up): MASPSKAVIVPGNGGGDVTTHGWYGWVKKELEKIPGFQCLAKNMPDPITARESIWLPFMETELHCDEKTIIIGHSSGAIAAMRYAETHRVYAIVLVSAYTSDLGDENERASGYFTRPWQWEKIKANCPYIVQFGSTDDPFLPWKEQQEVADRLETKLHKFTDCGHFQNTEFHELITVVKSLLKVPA
#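 System: RBBP9 protein | Quantity: 2.5 µM RBBP9 dispensing solution, before mixing | Reagent: FP-Rh probe, 375 nM dispensing solution | Timing: Enzyme-compound preincubation 30 min, then probe labeling 45 min, 25 °C | Measured by: Fluorescence polarization | Read-out: % inhibition | Replication: One well per compound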
# TCR-CD3 inh: inhibitors of human TCR-CD3 interaction, primary screen, biochemical, fluorescence, TAMRA-labeled TCR probe | T-cell receptor (TCR) | inhibition, % at 9.4 µM | actives 0.37% (n = 360,000) | AID 651800, 2012; in the data active = inhibition above about 19%;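 note: recombinant mutant TCR 2C K166C tagged with TAMRA read by polarization; 0% = receptor in buffer alone and 100% = receptor with positive control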
# PABP FP inh: PABP poly(A) RNA binding inhibitors, primary screen, biochemical, fluorescence polarization, uHTS | AID 2014, 2009 | actives 1% (n = 290,000) | calls only at 35 µM | Polyadenylate-binding protein 1 (Homo sapiens), P11940;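 note: calls also rest on retests at 20 µM and on dose response follow-up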
# PABP1 MLLE inh: inhibitors of PABP1 MLLE–PAM2 peptide binding, primary screen, biochemical, fluorescence polarization, FITC-PAM2, GST-MLLE; AID 588489, 2011; inhibition, % at 20 µM; actives 0.36% (n = 360,000); in the data active = inhibition above about 35%, passing the limit was not always enough;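 note: plate controls were DMSO wells with GST-MLLE for no effect and wells lacking GST-MLLE protein for full effect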
# eIF4H inh: human eIF4H binding inhibitors, primary screen, translation initiation inhibitor project, biochemical, uHTS, fluorescence polarization; actives 0.94% (n = 290,000); AID 2012, 2009; eIF4H fluorescence polarization binding assay; inhibition, % at 35 µM;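 note: calls also rest on retests at 20 µM and on dose response follow-up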
# * marks the source's active call; other numbers are inactive results; i = inactive; u = inconclusive; x = not tested or not shown; + = active, no number. Shown are actives, neighbours in structure and some others; about 1.6% of the full set was active somewhere. Unless noted, the rule behind the calls is not given here.
SMILES,RBBP9 inh,TCR-CD3 inh,PABP FP inh,PABP1 MLLE inh,eIF4H inh
COCCCNC(=S)N(CCO)Cc1cc2cc3c(cc2[nH]c1=O)OCCO3,x,-4.7,i,40.5*,-5.4
Cc1c(C(=O)OCCOC(C)C)[nH]c2c1C(=O)CC(c1ccco1)C2 (stereo not given),-1.0,x,i,-4.2,59.1*
COc1cc2c(C#N)c(N3CCCC3)nc(N)c2c(N)n1,-5.7,5.2,i,-6.2,49.0
COc1cccc2c(=O)n(CC(=O)Nc3ccccc3F)ccc12,-6.0,0.3,+,2.1,u
CCOc1ccc(C2Nc3cccc4cccc(c34)N2)cc1OC,4.5,3.0,+,-11.0,103.4*
C[C@H](CO)N1C[C@H](C)[C@H](CN(C)C(=O)Nc2cccc(F)c2)OCc2cnnn2CCCC1=O,x,0.9,x,x,x
Oc1ccc(Br)cc1C=Nc1ccc2c3c(cccc13)CC2,2.0,14.0,+,11.8,100.1*
FC(F)(F)c1cccc(NC(=S)Nc2cccc(NC(=S)Nc3cccc(C(F)(F)F)c3)n2)c1,-23.1,-2.4,i,47.1*,3.1
O=C1C=C(NNC(=O)c2cccnc2)CC(c2ccco2)C1 (stereo not given),-10.5,1.7,i,44.7*,u
O=[N+]([O-])c1ccccc1N=Nc1ccc(O)cc1O,x,-5.5,x,0.2,x
C=CCCC1CN(CC=C)S(=O)(=O)c2c(F)cccc2O1 (stereo not given),x,10.3,x,x,x
Cc1ccnc(N2C(=O)c3cccc4c([N+](=O)[O-])ccc(c34)C2=O)c1,-3.9,-6.5,+,62.5*,76.7*
Cc1c2c(=O)n(-c3nc4ccccc4s3)nc-2cc(O)n1Cc1ccccc1,1.3,x,+,-44.4,59.7*
FC(F)(F)c1cccc(NC(=S)NNC(=S)NCc2ccccc2)c1,-0.1,-0.4,i,40.8*,17.1
COc1ccccc1-c1ccc(OCCCN2CCC(C(O)(c3ccccc3)c3ccccc3)CC2)cc1,x,1.6,x,x,x
C=CCSc1nnc2c(n1)OC(c1c(C)[nH]n(-c3ccccc3)c1=O)Nc1ccccc1-2 (stereo not given),-6.7,-4.8,+,6.8,u
O=C1CCCCC1Oc1ccc2ccc(=O)oc2c1 (stereo not given),x,0.5,i,-5.9,-1.8
O=C(COC(=O)c1ccc(Br)o1)Nc1ncc([N+](=O)[O-])s1,x,-5.4,x,3.7,x
CC(C)C1=CC2C3C(C(C(C)C)=CC(=O)[C@@]3(C)O)C1C(=O)C2(C)O (stereo not given in full),x,-3.4,x,x,x
CCN1C(N(C)CCc2cccs2)=N[C@@H](c2ccccc2)C(C(=O)OC)=C1C,x,3.4,+,-100.8,-0.1
Cc1cc(N2CCN(S(C)(=O)=O)C[C@H]2C)ccc1N1CCN(Cc2ccccc2)[C@H](C)C1,x,10.6,x,x,x
Cn1c(SCC(=O)Nc2nncs2)nnc1C1CC1,x,10.0,+,-11.3,89.5*
C[C@H](O)[C@@H]1C(=O)N2CCc3c([nH]c4cccc(-c5ccccc5)c34)[C@@H]2C[C@@H]1N(C)CC1CCCCC1,x,-4.9,x,x,x
CCc1c(Cc2cccc(F)c2)ncn1CCc1ccccc1OC,x,5.5,x,x,x
COc1ccc(CNS(=O)(=O)c2cc(Br)ccc2Br)c(OC)c1,x,-7.5,x,x,x
SMILES,RBBP9 inh,TCR-CD3 inh,PABP FP inh,PABP1 MLLE inh,eIF4H inh
COc1cccc(/C=C2/Sc3ccc(C(=O)NC4CC4)cc3NC2=O)c1,x,9.8,x,x,x
COc1ccc(Nc2nnc(SCc3cc(=O)n4ccsc4n3)s2)cc1,-1.2,3.5,+,6.9,74.7*
COc1ccc(NC(=O)/C(C#N)=C/C=C/c2ccco2)cc1,-7.6,-5.9,+,14.0,77.9
S=C(c1ccc(N2CCOCC2)cc1)N1CCOCC1,0.5,-1.6,i,37.9*,5.0
Cc1sc(NC(=O)CSc2nnc(-c3ccc(F)cc3)o2)c(C#N)c1C,-5.7,-3.4,+,-2.0,66.3*
Oc1ccc(NCc2ccccc2OCc2ccccc2F)cc1,6.5,11.3,i,16.1,36.2
O=C(O)[C@H](Cc1ccccc1)NC(=O)[C@H]1O[C@@H](n2ccc(=O)[nH]c2=O)[C@H](O)[C@@H]1O,x,3.7,x,x,x
CCCn1c(C)c(CC(=O)Nc2ccc(N(C)c3ccccn3)cc2)c2ccccc21,x,0.0,x,x,x
Cc1ccc(-c2nnc(SCC(=O)Nc3sc(C)c(C)c3C#N)n2C)cc1,3.0,0.4,i,-2.2,12.3
Cc1cc(C(=O)COC(=O)c2ccco2)c(C)n1Cc1ccco1,1.4,4.1,i,6.4,26.5
Cc1ccc(C(=O)N2CCN(C(=O)c3ccccc3)C2c2ccc(N(C)C)cc2)cc1 (stereo not given),3.2,3.4,i,6.4,-0.2
O=C(NCc1ccccc1)[C@H]1CCCN1,x,-7.4,x,x,x
Cc1ccc(N2C(=O)[C@@H]3[C@H](C2=O)C2c4ccccc4C=CN2[C@@H]3C(=O)c2ccco2)cc1 (stereo not given in full),-2.2,-5.3,i,36.8*,30.8
O=C(N/N=C/c1ccc([N+](=O)[O-])o1)c1ccccc1NS(=O)(=O)c1cccs1,-7.2,14.7,+,-2.1,76.2
COc1cc(C2CC(=O)Oc3c2c(=O)n(C)c2ccccc32)ccc1O (stereo not given),-0.1,3.2,i,3.4,64.4*
Oc1ccc(Br)cc1/C=N/n1c(-c2ccccc2)n[nH]c1=S,x,-3.5,i,-58.0,-6.9
C[C@@H]1Cn2cnc(C(=O)N(C)Cc3ccccc3)c2C(=O)N1,x,-2.1,x,x,x
O=C(O)c1cccc(S(=O)(=O)Nc2ccc3c(c2)OCO3)c1,0.2,0.9,i,38.3*,6.6
O=C(C(=O)N1CCN(C(=O)c2cccs2)CC1)c1cccc(C(F)(F)F)c1,x,-0.1,x,x,x
Cc1cc(Oc2cccnc2)ccc1NC(=O)Cc1cn(C)c2ccccc12,x,-4.6,x,x,x
C/C(=N\Nc1ccc([N+](=O)[O-])cc1)c1cc2ccccc2o1,-5.3,-1.3,i,-136.0,56.7*
Cn1c(/C=N/NC(=O)c2ccccc2)nc2ccccc21,-6.5,-6.9,i,2.5,-4.1
C#CCNC(=O)C[C@H]1C[C@@]2(C(=O)OC)C(=C[C@H](C3CCCC3)O[C@@H]2C)N(CCCCCCCC)C1=O,x,5.5,x,x,x
CCc1ccc(S(=O)(=O)/N=C2/C=C(Sc3ncn[nH]3)C(=O)c3ccccc32)cc1,3.4,x,i,46.4*,-2.9
O=c1cccccc1NN=C1CCCCCC1,-7.1,-1.3,+,18.1,59.3*
O=C(N/N=C/c1ccc([N+](=O)[O-])o1)c1cc2ccccc2o1,-4.9,8.6,+,-11.2,69.5*
O=c1cc(CSc2nnc(Nc3ccccc3F)s2)nc2sccn12,-2.6,-1.5,i,-24.4,-6.8
COc1ccc2c(c1)N(C)/C(=C/c1cccc[n+]1C)S2,x,-2.1,i,-137.9,-0.8
